In ChEMBL document CHEMBL1123700, “2-[(3-Pyridinylmethyl)thio]pyrimidine derivatives: new bronchosecretolytic agents” (1987):

How the values were obtained:
[1] = system: Mus musculus; test: Bronchosecretory activity measured as tracheal secretion of phenol red in mouse after oral administration; assay type: functional
In short: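 Male NMRI mice, food withheld 24 h, water free. Compounds suspended in 0.5% carboxymethylcellulose just before use and given by gavage at 5 mL/kg. Phenol red given intraperitoneally; 50 min after dosing it is measured photometrically in tracheal lavage fluid. Output compared with mean of vehicle controls. ED50 (dose giving 50% increase over control) by linear regression with 95% confidence limits.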

[2] = system: Canis familiaris; test: Percent viscosity was determined in canine bronchial mucus, 1 hr after intravenous administration of 0.5 mg/kg; assay type: functional, Canis lupus familiaris
In short: (§1)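 Mongrel dogs (18-24 kg), food withheld 16 h, anesthetized with pentobarbital 40 mg/kg iv plus infusion of 0.1 mg kg-1 min-1. Compounds in isotonic NaCl, given iv; 0.9% NaCl as control. Bronchial mucus sampled by bronchoscope, dialyzed against water at 0 °C for 24 h, freeze-dried, taken up at 1% w/v in 0.1 M Tris pH 7. Viscosity 1 h after dosing expressed as % of initial, mean ± SD.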

[3] = system: Canis familiaris; test: Percent viscosity was determined in canine bronchial mucus, 1 hr after intravenous administration of 0.1 mg/kg; assay type: functional, Canis lupus familiaris; in short: as §1
[4] = system: Canis familiaris; test: Percent viscosity was determined in canine bronchial mucus, 1 hr after intravenous administration of 0.2 mg/kg; assay type: functional, Canis lupus familiaris; in short: as §1
[5] = system: Mus musculus; test: Bronchosecretory activity measured as tracheal secretion of phenol red in mouse after subcutaneous administration

## Cc1ccc(CSc2ncccn2)cn1
[1]; Mus musculus, po
  ED50: 298 µmol/kg

## N=c1cc(N)nc(SCc2cccnc2)[nH]1
[1]; Mus musculus, po
  ED50: 272 µmol/kg

## Cc1ccnc([S+]([O-])Cc2cccnc2)n1 (configuration not stated)
[1]; Mus musculus, po
  ED50: 30.9 µmol/kg

## O=S(=O)(Cc1cccnc1)c1ccc(Cl)cc1
[1]; Mus musculus, po
  ED50: 27.9 µmol/kg

## [O-][S+](Cc1cccnc1)c1ccc(Cl)cc1 (configuration not stated)
[1]; Mus musculus, po
  ED50: 43.9 µmol/kg

## c1cncc(CSC2=NCCS2)c1
[1]; Mus musculus, po
  ED50: 20.3 µmol/kg

## [O-][S+](Cc1ccncc1)c1ncccn1 (configuration not stated)
[1]; Mus musculus, po
  ED50: 391 µmol/kg

## Cc1ccc2nc(SCc3cccnc3)oc2c1
[1]; Mus musculus, po
  ED50: 51.2 µmol/kg

## Cc1ccnc(SCc2cccnc2)n1
[1]; Mus musculus, po
  ED50: 39.4 µmol/kg

## Cc1cc(C)nc(SCc2cccnc2)n1
[1]; Mus musculus, po
  ED50: 44.8 µmol/kg

## c1ccc(CSc2ccccn2)nc1
[1]; Mus musculus, po
  ED50: 21.8 µmol/kg

## [O-][S+](Cc1cccnc1)c1ncccn1 (configuration not stated)
[1]; Mus musculus, po
  ED50: 7.82 µmol/kg

## c1ccc(-c2nc(SCc3cccnc3)oc2-c2ccccc2)cc1
[1]; Mus musculus, po
  ED50: 13.1 µmol/kg

## COc1cccc(SCc2cccnc2)c1
[1]; Mus musculus, po
  ED50: 182 µmol/kg

## Cc1ccc(SCc2cccnc2)cc1
[1]; Mus musculus, po
  ED50: 39.7 µmol/kg

## c1cnc(SCc2ccncc2)nc1
[1]; Mus musculus, po
  ED50: 41.7 µmol/kg

## Cc1ccc(S(=O)(=O)Cc2cccnc2)cc1
[1]; Mus musculus, po
  ED50: 141 µmol/kg

## Cc1ccc([S+]([O-])Cc2cccnc2)cc1 (configuration not stated)
[1]; Mus musculus, po
  ED50: 149 µmol/kg

## Cl.c1cnc(SCc2cccnc2)nc1
[2]
  Activity: 5.5%
[3]
  Activity: 109%
[1]
  ED50: 5.34 µmol/kg
[4]
  Activity: 28%

## CC(Sc1ncccn1)c1cccnc1 (configuration not stated)
[1]; Mus musculus, po
  ED50: 42.6 µmol/kg

## Nc1cc(O)nc(SCc2ccc(Cl)nc2)n1
[2]
  Activity: 19.7%
[1]; Mus musculus, po
  ED50: 8.3 µmol/kg
[4]
  Activity: 84.2%

## Cc1cc(O)nc(SCc2cccnc2)n1
[1]; Mus musculus, po
  ED50: 64.3 µmol/kg

## c1cncc(CSc2nc3ccccc3o2)c1
[1]; Mus musculus, po
  ED50: 61.9 µmol/kg

## Cc1ccc(C(C)Sc2ncccn2)cn1 (configuration not stated)
[1]; Mus musculus, po
  ED50: 432 µmol/kg

## Oc1ccnc(SCc2cccnc2)n1
[1]; Mus musculus, po
  ED50: 456 µmol/kg

## Nc1ccnc(SCc2cccnc2)n1
[1]; Mus musculus, po
  ED50: 22.9 µmol/kg

## Cn1ccnc1S(=O)(=O)Cc1cccnc1
[1]; Mus musculus, po
  ED50: 95.8 µmol/kg

## Clc1ccc(SCc2cccnc2)cc1
[1]; Mus musculus, po
  ED50: 22 µmol/kg

## c1cnc(SCc2cccnc2)nc1
[1]; Mus musculus, po
  ED50: 4.67 µmol/kg

## c1cncc(CSc2ncnc3[nH]ncc23)c1
[1]; Mus musculus, po
  ED50: 41.1 µmol/kg

## c1cncc(CSc2ccc3ccccc3n2)c1
[1]; Mus musculus, po
  ED50: 21.5 µmol/kg

## Cn1ccnc1SCc1cccnc1
[1]; Mus musculus, po
  ED50: 5.35 µmol/kg

## Cn1ccnc1[S+]([O-])Cc1cccnc1 (configuration not stated)
[1]; Mus musculus, po
  ED50: 49.8 µmol/kg

## Clc1ccc(CSc2ncccn2)cn1
[1]; Mus musculus, po
  ED50: 84.1 µmol/kg

## Nc1cc(O)nc(SCc2cccnc2)n1
[2]
  Activity: 15.8%
[1]; Mus musculus, po
  ED50: 8.93 µmol/kg
[4]
  Activity: 76.3%

## c1cncc(CSc2nc3ncccc3o2)c1
[1]; Mus musculus, po
  ED50: 38 µmol/kg

## c1cncc(CSc2nc3ccccc3[nH]2)c1
[1]; Mus musculus, po
  ED50: 31.8 µmol/kg

## Clc1ncccc1CSc1ncccn1
[1]; Mus musculus, po
  ED50: 84.1 µmol/kg

## c1ccc(SCc2cccnc2)nc1
[1]; Mus musculus, po
  ED50: 7.63 µmol/kg

## c1ccc(CSc2nc3ccccc3o2)nc1
[1]; Mus musculus, po
  ED50: 157 µmol/kg

## CC(C)(C)NCC(O)c1ccc(O)c(CO)c1 (configuration not stated) [ALBUTEROL]
[1]; Mus musculus, po, read-out: ED50
  ED50: 12.5 µmol/kg

## Nc1c(Br)cc(Br)cc1CN[C@H]1CC[C@H](O)CC1 [AMBROXOL]
[1]; Mus musculus, po
  ED50: 603 µmol/kg

## C[N+](C)(C)CCOC(N)=O [CARBACHOL]
[5]
  ED50: 0.2 µmol/kg

## NCC(O)c1cccc(O)c1 (configuration not stated) [NORFENEFRINE]
[5]
  ED50: 1.3 µmol/kg

## c1cnc(SCc2cccnc2)nc1 [TASULDINE]
[1]
  ED50: 4.82 µmol/kg
